Legend:
Format in all cases: functional
[1] = tested on: MCF7; assay: Antiproliferative activity against human MCF7 cells assessed as inhibition of cell growth at 1 X 10^-5 M measured for 48 hrs by sulforhodamine B assay relative to control; settings: MCF7, 48 h, dose 1 10^-5M
Procedure, shortened: (§1)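 NCI one-dose screen. Cells were seeded at 5000-40000/well in RPMI 1640 with 5% FBS and 2 mM L-glutamine and preincubated 24 h at 37 °C in 5% CO2. Compound was added at 10⁻⁵ M for 48 h. Cells were then fixed with 10% TCA, stained with sulforhodamine B, washed with 1% acetic acid, solubilized in 10 mM Tris and read as OD at 510 nm.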

[2] = tested on: MDA-MB-231; assay: Antiproliferative activity against human MDA-MB-231 cells assessed as inhibition of cell growth at 1 X 10^-5 M measured for 48 hrs by sulforhodamine B assay relative to control; settings: MDA-MB-231, 48 h, dose 1 10^-5M; procedure, shortened: as §1
[3] = tested on: Hs-578T; assay: Antiproliferative activity against human Hs-578T cells assessed as inhibition of cell growth at 1 X 10^-5 M measured for 48 hrs by sulforhodamine B assay relative to control; settings: dose 1 10^-5M; procedure, shortened: as §1
[4] = tested on: BT-549; assay: Antiproliferative activity against human BT-549 cells assessed as inhibition of cell growth at 1 X 10^-5 M measured for 48 hrs by sulforhodamine B assay relative to control; settings: BT-549, 48 h, dose 1 10^-5M; procedure, shortened: as §1
[5] = tested on: T47D; assay: Antiproliferative activity against human T47D cells assessed as inhibition of cell growth at 1 X 10^-5 M measured for 48 hrs by sulforhodamine B assay relative to control; settings: dose 1 10^-5M; procedure, shortened: as §1
[6] = tested on: MDA-MB-468; assay: Antiproliferative activity against human MDA-MB-468 cells assessed as inhibition of cell growth at 1 X 10^-5 M measured for 48 hrs by sulforhodamine B assay relative to control; settings: MDA-MB-468, 48 h, dose 1 10^-5M; procedure, shortened: as §1
[7] = tested on: MCF7; assay: Anticancer activity against human MCF7 cells measured at 48 hrs
Procedure, shortened: (§2)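 NCI DTP five-dose screen on the breast subpanel: compound at 0.01, 0.1, 1, 10 and 100 μM for 48 h. Cell density read by sulforhodamine B (protein content). GI50, TGI and LC50 were derived from the T, T0 and C optical densities using the NCI formulas.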

[8] = tested on: MDA-MB-231; assay: Anticancer activity against human MDA-MB-231 cells measured at 48 hrs; procedure, shortened: as §2
[9] = tested on: Hs-578T; assay: Anticancer activity against human Hs-578T cells measured at 48 hrs; procedure, shortened: as §2
[10] = tested on: BT-549; assay: Anticancer activity against human BT-549 cells measured at 48 hrs; procedure, shortened: as §2
[11] = tested on: T47D; assay: Anticancer activity against human T47D cells measured at 48 hrs; settings: for CC50: read-out: LC50 (the source's name); procedure, shortened: as §2
[12] = tested on: MDA-MB-468; assay: Anticancer activity against human MDA-MB-468 cells measured at 48 hrs; procedure, shortened: as §2

Row | Compound | inhibition at 10 µM [1] | inhibition at 10 µM [2] | inhibition at 10 µM [3] | inhibition at 10 µM [4] | inhibition at 10 µM [5] | inhibition at 10 µM [6] | GI50 [7] | LC50 (concentration giving 50% net cell kill) [7] | TGI [7] | GI50 [8] | LC50 (concentration killing 50% of starting cells) [8] | TGI [8] | GI50 [9] | LC50 (50% lethal concentration) [9] | TGI [9] | GI50 [10] | TGI [10] | GI50 [11] | TGI [11] | GI50 [12] | further results
1 | Cc1ccc(-c2nc(N3CCNCC3)c3oc(-c4ccc(C)cc4)nc3n2)cc1 | 173% | 172% | 1% | 17% | 63% | 133% | 1.72 µM | 7.86 µM | 3.68 µM | 1.74 µM | 6.81 µM | 3.44 µM | 2.27 µM | > 100 µM | 5.83 µM | 1.71 µM | 3.32 µM | 11.4 µM | 37.4 µM | 2.13 µM | LC50 (concentration giving 50% net cell kill) [10]: 6.48 µM; CC50 [11]: > 100 µM; LC50 (concentration giving 50% net cell kill) [12]: 13.5 µM; TGI [12]: 4.77 µM
2 | c1ccc(-c2nc(N3CCCNCC3)c3nc(-c4ccccc4)oc3n2)cc1 | 167% | 103% | 16% | 5% | 53% | 153% | 1.67 µM | 6.67 µM | 3.34 µM | 1.72 µM | 5.99 µM | 3.21 µM | 1.86 µM | 8.34 µM | 3.94 µM | 1.78 µM | 3.29 µM | 1.78 µM | 3.64 µM | 1.72 µM | CC50 [11]: 7.42 µM; LC50 (concentration giving 50% net cell kill) [12]: 6.57 µM; TGI [12]: 3.37 µM
3 | Cc1ccc(-c2nc(N3CCCNCC3)c3oc(-c4ccc(C)cc4)nc3n2)cc1 | 165% | 179% | 0% | 10% | 146% | 95% | 1.85 µM | 8.14 µM | 3.88 µM | 1.69 µM | 5.73 µM | 3.11 µM | 12.6 µM | 80.9 µM | 31.9 µM | 16.3 µM | 35 µM | 1.94 µM | 4.17 µM | 1.96 µM | LC50 (concentration giving 50% net cell kill) [10]: 75.2 µM; CC50 [11]: 8.96 µM; TGI [12]: 4.39 µM
4 | Cc1ccc(-c2nc3nc(-c4ccccc4)nc(N4CCCNCC4)c3o2)cc1 | 178% | 187% | 118% | 72% | 145% | 168% | 1.48 µM | 8.29 µM | 3.5 µM | 1.81 µM | 6.1 µM | 3.32 µM | 1.83 µM | 8.85 µM | 4.02 µM | 1.63 µM | 3.19 µM | 1.72 µM | 3.5 µM | 1.59 µM | LC50 (concentration giving 50% net cell kill) [10]: 6.25 µM; CC50 [11]: 7.1 µM; LC50 (concentration giving 50% net cell kill) [12]: 7.04 µM; TGI [12]: 3.35 µM
5 | Cc1ccc(-c2nc3nc(-c4ccc(F)cc4)nc(N4CCCNCC4)c3o2)cc1 | 172% | 185% | 176% | 177% | 164% | 176% | 1.23 µM | 7.14 µM | 2.96 µM | 1.63 µM | 5.91 µM | 3.11 µM | 1.78 µM | 7.63 µM | 3.69 µM | 1.66 µM | 3.37 µM | 1.85 µM | 3.94 µM | 1.58 µM | LC50 (concentration giving 50% net cell kill) [10]: 6.85 µM; LC50 (concentration giving 50% net cell kill) [12]: 6.41 µM; TGI [12]: 3.18 µM

Source: ChEMBL document CHEMBL5252671, “Design, synthesis and evaluation of the anti-breast cancer activity of 1,3-oxazolo[4,5-d]pyrimidine and 1,3-oxazolo[5,4-d]pyrimidine derivatives” (2023)
